Reference: ChEMBL document CHEMBL1687765, “NagZ inactivation prevents and reverts beta-lactam resistance, driven by AmpD and PBP 4 mutations, in Pseudomonas aeruginosa” (2010)
Values after ≈ are worked out from the molar mass of the structure shown. Active and inactive are the calls of the source. The rule behind the calls is not given here.

Tests used:
[1] = system: Pseudomonas aeruginosa; assay: Antimicrobial activity against Pseudomonas aeruginosa PAO1 by Etest method; format: functional
Method in brief: (§1)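 MICs read from Etest strips on Mueller-Hinton agar per manufacturer's instructions; agents ceftazidime, cefepime, aztreonam, piperacillin, piperacillin-tazobactam, imipenem and meropenem.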

[2] = system: Pseudomonas aeruginosa; assay: Antimicrobial activity against nagZ::lox gene-deficient Pseudomonas aeruginosa PAO1 by Etest method; format: functional; method in brief: as §1
[3] = system: Pseudomonas aeruginosa; assay: Antimicrobial activity against ampD::lox gene-deficient Pseudomonas aeruginosa PAO1 by Etest method; format: functional; method in brief: as §1
[4] = system: Pseudomonas aeruginosa; assay: Antimicrobial activity against ampD::lox and nagZ::lox gene-deficient Pseudomonas aeruginosa PAO1 by Etest method; format: functional; method in brief: as §1
[5] = system: Pseudomonas aeruginosa; assay: Antimicrobial activity against dacB::lox gene-deficient Pseudomonas aeruginosa PAO1 by Etest method; format: functional; method in brief: as §1
[6] = system: Pseudomonas aeruginosa; assay: Antimicrobial activity against dacB::lox and nagZ::lox gene-deficient Pseudomonas aeruginosa PAO1 by Etest method; format: functional; method in brief: as §1
[7] = system: Pseudomonas aeruginosa; assay: Antimicrobial activity against ampD::lox gene-deficient Pseudomonas aeruginosa PAO1 harboring dacB gene by Etest method; format: functional; method in brief: as §1
[8] = system: Pseudomonas aeruginosa; assay: Antimicrobial activity against ampD::lox and nagZ::lox gene-deficient Pseudomonas aeruginosa PAO1 harboring dacB gene by Etest method; format: functional; method in brief: as §1
[9] = system: Pseudomonas aeruginosa; assay: Antimicrobial activity against ampD::lox, ampDh2::lox and ampDh3::lox gene-deficient Pseudomonas aeruginosa PAO1 by Etest method; format: functional
Method in brief: (§2)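 Etest strips on Mueller-Hinton agar, read per manufacturer's recommendations; P. aeruginosa PAO1 triple mutant deficient in ampD, ampDh2 and ampDh3 (lox deletions). Agents tested by Etest: ceftazidime, cefepime, aztreonam, piperacillin, piperacillin-tazobactam, imipenem, meropenem.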

[10] = system: Pseudomonas aeruginosa; assay: Antimicrobial activity against ampD::lox, ampDh2::lox,ampDh3::lox and nagZ::lox gene-deficient Pseudomonas aeruginosa PAO1 by Etest method; format: functional; method in brief: as §1
[11] = system: Pseudomonas aeruginosa; assay: Antimicrobial activity against ampR::lox gene-deficient Pseudomonas aeruginosa PAO1 by Etest method; format: functional; method in brief: as §1
[12] = system: Pseudomonas aeruginosa; assay: Antimicrobial activity against ampC::lox gene-deficient Pseudomonas aeruginosa PAO1 by Etest method; format: functional; method in brief: as §1
[13] = system: Pseudomonas aeruginosa; assay: Antimicrobial activity against Pseudomonas aeruginosa PAO1 by broth microdilution method; format: functional
Method in brief: (§3)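 Broth microdilution MICs of ceftazidime, aztreonam and piperacillin in 100 μl cation-adjusted Mueller-Hinton broth, with or without NagZ inhibitor PUGNAc at 0.5 mM or 5 mM; measurements in triplicate.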

[14] = system: Pseudomonas aeruginosa; assay: Antimicrobial activity against ampD::lox gene-deficient Pseudomonas aeruginosa PAO1 by broth microdilution method; format: functional; method in brief: as §3
[15] = system: Pseudomonas aeruginosa; assay: Antimicrobial activity against dacB::lox gene-deficient Pseudomonas aeruginosa PAO1 by broth microdilution method; format: functional; method in brief: as §3
[16] = system: Pseudomonas aeruginosa; assay: Antimicrobial activity against ampD::lox gene-deficient Pseudomonas aeruginosa PAO1 harboring dacB gene by broth microdilution method; format: functional; method in brief: as §3
[17] = system: Pseudomonas aeruginosa; assay: Antimicrobial activity against Pseudomonas aeruginosa PAO1 by broth microdilution method in presence of 0.5 mM NagZ inhibitor PUGNAc; format: functional; method in brief: as §3
[18] = system: Pseudomonas aeruginosa; assay: Antimicrobial activity against ampD::lox gene-deficient Pseudomonas aeruginosa PAO1 by broth microdilution method in presence of 0.5 mM NagZ inhibitor PUGNAc; format: functional; method in brief: as §3
[19] = system: Pseudomonas aeruginosa; assay: Antimicrobial activity against dacB::lox gene-deficient Pseudomonas aeruginosa PAO1 by broth microdilution method in presence of 0.5 mM NagZ inhibitor PUGNAc; format: functional; method in brief: as §3
[20] = system: Pseudomonas aeruginosa; assay: Antimicrobial activity against ampD::lox gene-deficient Pseudomonas aeruginosa PAO1 harboring dacB gene by broth microdilution method in presence of 0.5 mM NagZ inhibitor PUGNAc; format: functional
Method in brief: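 MICs of ceftazidime, aztreonam and piperacillin determined by broth microdilution in cation-adjusted Mueller-Hinton broth, with 0.5 mM of the N-acetyl-β-glucosaminidase (NagZ) inhibitor PUGNAc added alongside the β-lactam and untreated controls run in parallel; all measurements performed in triplicate.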

[21] = system: Pseudomonas aeruginosa; assay: Antimicrobial activity against Pseudomonas aeruginosa PAO1 by broth microdilution method in presence of 5 mM NagZ inhibitor PUGNAc; format: functional; method in brief: as §3
[22] = system: Pseudomonas aeruginosa; assay: Antimicrobial activity against ampD::lox gene-deficient Pseudomonas aeruginosa PAO1 by broth microdilution method in presence of 5 mM NagZ inhibitor PUGNAc; format: functional; method in brief: as §3
[23] = system: Pseudomonas aeruginosa; assay: Antimicrobial activity against dacB::lox gene-deficient Pseudomonas aeruginosa PAO1 by broth microdilution method in presence of 5 mM NagZ inhibitor PUGNAc; format: functional; method in brief: as §3
[24] = system: Pseudomonas aeruginosa; assay: Antimicrobial activity against ampD::lox gene-deficient Pseudomonas aeruginosa PAO1 harboring dacB gene by broth microdilution method in presence of 5 mM NagZ inhibitor PUGNAc; format: functional; method in brief: as §3
[25] = system: Pseudomonas aeruginosa; assay: Antimicrobial activity against Pseudomonas aeruginosa PAO1 at 1 ug/ml; format: functional, organism-based
Method in brief: (§4)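 Population analysis: serial dilutions of overnight MH broth cultures plated on MH agar with 0, 0.5, 1, 2, 4, 8 or 16 μg/ml ceftazidime; colonies counted after 24 h as CFU at each concentration; triplicate, mean ± standard deviation.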

[26] = system: Pseudomonas aeruginosa; assay: Antimicrobial activity against nagZ::lox gene-deficient Pseudomonas aeruginosa PAO1 at 1 ug/ml; format: functional, organism-based; method in brief: as §4
[27] = system: Pseudomonas aeruginosa; assay: Antimicrobial activity against Pseudomonas aeruginosa PAO1 by Etest method in presence of beta-lactamase inhibitor Tazobactam; format: functional; method in brief: as §1
[28] = system: Pseudomonas aeruginosa; assay: Antimicrobial activity against nagZ::lox gene-deficient Pseudomonas aeruginosa PAO1 by Etest method in presence of beta-lactamase inhibitor Tazobactam; format: functional; method in brief: as §1
[29] = system: Pseudomonas aeruginosa; assay: Antimicrobial activity against ampD::lox gene-deficient Pseudomonas aeruginosa PAO1 by Etest method in presence of beta-lactamase inhibitor Tazobactam; format: functional; method in brief: as §1
[30] = system: Pseudomonas aeruginosa; assay: Antimicrobial activity against ampD::lox and nagZ::lox gene-deficient Pseudomonas aeruginosa PAO1 by Etest method in presence of beta-lactamase inhibitor Tazobactam; format: functional
Method in brief: (§5)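 MICs on Mueller-Hinton agar by Etest strips (piperacillin-tazobactam among the agents tested), per manufacturer's instructions.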

[31] = system: Pseudomonas aeruginosa; assay: Antimicrobial activity against dacB::lox gene-deficient Pseudomonas aeruginosa PAO1 by Etest method in presence of beta-lactamase inhibitor Tazobactam; format: functional; method in brief: as §1
[32] = system: Pseudomonas aeruginosa; assay: Antimicrobial activity against dacB::lox and nagZ::lox gene-deficient Pseudomonas aeruginosa PAO1 by Etest method in presence of beta-lactamase inhibitor Tazobactam; format: functional; method in brief: as §5
[33] = system: Pseudomonas aeruginosa; assay: Antimicrobial activity against ampD::lox and nagZ::lox gene-deficient Pseudomonas aeruginosa PAO1 harboring dacB gene by Etest method in presence of beta-lactamase inhibitor Tazobactam; format: functional; method in brief: as §1
[34] = system: Pseudomonas aeruginosa; assay: Antimicrobial activity against ampD::lox, ampDh2::lox and ampDh3::lox gene-deficient Pseudomonas aeruginosa PAO1 by Etest method in presence of beta-lactamase inhibitor Tazobactam; format: functional; method in brief: as §2
[35] = system: Pseudomonas aeruginosa; assay: Antimicrobial activity against ampD::lox, ampDh2::lox,ampDh3::lox and nagZ::lox gene-deficient Pseudomonas aeruginosa PAO1 by Etest method in presence of beta-lactamase inhibitor Tazobactam; format: functional; method in brief: as §5
[36] = system: Pseudomonas aeruginosa; assay: Antimicrobial activity against ampR::lox gene-deficient Pseudomonas aeruginosa PAO1 by Etest method in presence of beta-lactamase inhibitor Tazobactam; format: functional; method in brief: as §1
[37] = system: Pseudomonas aeruginosa; assay: Antimicrobial activity against ampC::lox gene-deficient Pseudomonas aeruginosa PAO1 by Etest method in presence of beta-lactamase inhibitor Tazobactam; format: functional; method in brief: as §1

Row | SMILES | MIC [1] | MIC [2] | MIC [3] | MIC [4] | MIC [5] | MIC [7] | MIC [8] | MIC [9] | MIC [10] | MIC [11] | MIC [12] | MIC [13] | MIC [14] | MIC [15] | MIC [16] | MIC [17] | MIC [18] | MIC [19] | MIC [20] | MIC [21] | also measured
1 | C[C@@H](O)[C@H]1C(=O)N2C(C(=O)O)=C(S[C@@H]3CN[C@H](C(=O)N(C)C)C3)[C@H](C)[C@H]12 [MEROPENEM] | 0.38 µg/mL (≈ 0.991 µM) | 0.38 µg/mL (≈ 0.991 µM) | 1 µg/mL (≈ 2.61 µM) | 0.5 µg/mL (≈ 1.3 µM) | 0.5 µg/mL (≈ 1.3 µM) | 1.5 µg/mL (≈ 3.91 µM) | 0.5 µg/mL (≈ 1.3 µM) | 1 µg/mL (≈ 2.61 µM) | 1 µg/mL (≈ 2.61 µM) | 0.25 µg/mL (≈ 0.652 µM) | 0.25 µg/mL (≈ 0.652 µM) |  |  |  |  |  |  |  |  |  | MIC [6]: 0.38 µg/mL (≈ 0.991 µM)
2 | CC(C)(O/N=C(\C(=O)N[C@@H]1C(=O)N2C(C(=O)[O-])=C(C[n+]3ccccc3)CS[C@H]12)c1csc(N)n1)C(=O)O [CEFTAZIDIME] | 1.5 µg/mL (≈ 2.74 µM) | 1 µg/mL (≈ 1.83 µM) | 8 µg/mL (≈ 14.6 µM) | 2 µg/mL (≈ 3.66 µM) | 24 µg/mL (≈ 43.9 µM) | 96 µg/mL (≈ 176 µM) | 4 µg/mL (≈ 7.32 µM) | 32 µg/mL (≈ 58.5 µM) | 3 µg/mL (≈ 5.49 µM) | 2 µg/mL (≈ 3.66 µM) | 1 µg/mL (≈ 1.83 µM) | 2 µg/mL (≈ 3.66 µM) | 8 µg/mL (≈ 14.6 µM) | 24 µg/mL (≈ 43.9 µM) | 96 µg/mL (≈ 176 µM) | 2 µg/mL | 4 µg/mL | 8 µg/mL | 64 µg/mL | 2 µg/mL | MIC [22]: 4 µg/mL; MIC [23]: 6 µg/mL; MIC [24]: 64 µg/mL; Activity [25]: Active; Activity [26]: Active
3 | CCN1CCN(C(=O)N[C@@H](C(=O)N[C@@H]2C(=O)N3[C@@H]2SC(C)(C)[C@@H]3C(=O)O)c2ccccc2)C(=O)C1=O [PIPERACILLIN] |  |  |  |  |  |  |  |  |  |  |  | 4 µg/mL (≈ 7.73 µM) | 48 µg/mL (≈ 92.7 µM) | 64 µg/mL (≈ 124 µM) | 384 µg/mL (≈ 742 µM) | 4 µg/mL | 24 µg/mL | 32 µg/mL | 256 µg/mL | 4 µg/mL | MIC [22]: 24 µg/mL; MIC [23]: 24 µg/mL; MIC [24]: 256 µg/mL; MIC [27]: 2 µg/mL; MIC [28]: 2 µg/mL; MIC [29]: 32 µg/mL; MIC [30]: 3 µg/mL; MIC [31]: 64 µg/mL; MIC [32]: 3 µg/mL; MIC [33]: 16 µg/mL; MIC [34]: > 256 µg/mL; MIC [35]: 8 µg/mL; MIC [36]: 4 µg/mL; MIC [37]: 2 µg/mL
